Test results as given in ChEMBL document CHEMBL3112437, “Virtual screening reveals allosteric inhibitors of the Toxoplasma gondii thymidylate synthase-dihydrofolate reductase” (Bioorg Med Chem Lett, 2014).
The source made the active and inactive calls. No cut-off for these calls is given here.

Tests used:
[1] = biological target: T1, Bifunctional dihydrofolate reductase-thymidylate synthase (Toxoplasma gondii, UniProt Q07422); experiment: Inhibition of Toxoplasma gondii TS-DHFR using methylenetetrahydrofolate/dUMP as sustrate preincubated for 10 mins followed by substrate addition
T1 sequence (Q07422 whole entry): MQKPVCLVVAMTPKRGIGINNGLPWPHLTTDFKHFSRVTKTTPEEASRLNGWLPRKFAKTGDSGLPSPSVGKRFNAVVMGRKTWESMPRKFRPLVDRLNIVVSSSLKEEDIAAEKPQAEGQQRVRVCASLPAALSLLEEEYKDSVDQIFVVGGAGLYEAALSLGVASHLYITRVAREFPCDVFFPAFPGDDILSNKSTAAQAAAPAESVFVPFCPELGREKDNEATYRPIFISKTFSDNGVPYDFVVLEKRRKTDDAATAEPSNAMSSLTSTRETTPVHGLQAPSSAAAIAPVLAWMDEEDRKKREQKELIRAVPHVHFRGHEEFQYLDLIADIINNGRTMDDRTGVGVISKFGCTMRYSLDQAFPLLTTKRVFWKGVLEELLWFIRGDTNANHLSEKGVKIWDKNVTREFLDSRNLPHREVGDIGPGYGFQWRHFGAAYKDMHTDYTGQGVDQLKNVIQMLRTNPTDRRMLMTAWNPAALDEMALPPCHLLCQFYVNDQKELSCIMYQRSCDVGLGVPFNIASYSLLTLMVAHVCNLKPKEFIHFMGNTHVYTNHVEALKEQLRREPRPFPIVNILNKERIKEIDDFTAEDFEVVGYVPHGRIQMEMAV
Method in brief: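 T. gondii TS activity at varying compound concentrations. Compound was mixed with apo TS-DHFR, with no dUMP preincubation. Data were fit to a Michaelis-Menten curve to give IC50. Points in duplicate; SD between repeats.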

[2] = biological target: T2, Dihydrofolate reductase (Homo sapiens) (UniProt P00374); experiment: Inhibition of DHFR (unknown origin)
T2 sequence (whole entry): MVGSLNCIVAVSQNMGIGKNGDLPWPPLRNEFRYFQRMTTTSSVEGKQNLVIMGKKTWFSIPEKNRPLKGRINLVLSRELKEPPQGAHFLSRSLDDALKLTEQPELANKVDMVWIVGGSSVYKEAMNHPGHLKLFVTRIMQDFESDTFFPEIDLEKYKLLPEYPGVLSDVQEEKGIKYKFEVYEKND

[3] = biological target: T3, Bifunctional dihydrofolate reductase-thymidylate synthase (Toxoplasma gondii) (UniProt Q07422); experiment: Noncompetitive inhibition of Toxoplasma gondii TS-DHFR using methylenetetrahydrofolate as substrate at 25 uM by Michaelis-Menten plot analysis
T3 sequence (whole entry): T1 sequence (Q07422 whole entry)

[4] = biological target: T3, Bifunctional dihydrofolate reductase-thymidylate synthase (Toxoplasma gondii); experiment: Mixed type inhibition of Toxoplasma gondii TS-DHFR using dUMP as substrate at 25 uM by Michaelis-Menten plot analysis
[5] = biological target: T1, Bifunctional dihydrofolate reductase-thymidylate synthase; experiment: (§1) Inhibition of Toxoplasma gondii TS-DHFR by Michaelis-Menten plot analysis in presence of bovine serum albumin
Method in brief: (§2)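 Promiscuity (aggregation) check: TgTS-DHFR was preincubated with 0.1 mg/mL BSA before inhibitor was added. TS inhibitory potency was then determined.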

[6] = biological target: T1, Bifunctional dihydrofolate reductase-thymidylate synthase; experiment: Inhibition of Toxoplasma gondii TS-DHFR using methylenetetrahydrofolate/dUMP as sustrate
Method in brief: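 T. gondii TS-DHFR was preincubated with dUMP before compound was added. TS activity was measured across varying compound concentrations. Data were fit to a Michaelis-Menten curve for IC50. Duplicate points; SD between repeats.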

[7] = biological target: T3, Bifunctional dihydrofolate reductase-thymidylate synthase (Toxoplasma gondii); experiment: as §1; method in brief: as §2

COC(=O)Nc1nc2cc(-c3nnc(O)c4ccccc34)ccc2[nH]1
IC50 [1]: 51 µM | inhibition [2]: inactive | inhibition [3]: Active | inhibition [4]: Active | IC50 [5]: 139 µM | IC50 [6]: 142 µM

O=C(Nc1ccccc1)OCc1ccc(-c2cc(C(F)(F)F)cc(C(F)(F)F)c2)o1
IC50 [1]: 54 µM | inhibition [7]: inactive | IC50 [6]: 190 µM
